# OX1R antag-1: antagonists of human orexin 1 receptor; O43613; inhibition, % at 5 µM; hit rate 0.43% among 330,000; CHO/OX1R cells, Fluo-8 calcium fluorescence, orexin A;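 active means inhibition above its plate's threshold, mean inhibition of all tested compounds on the plate plus 3 SD, cut at about 37% in these data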;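 further: 0% = orexin A challenge wells and 100% = SB-334867-A antagonist wells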
# Target sequence (O43613 whole entry, looked up): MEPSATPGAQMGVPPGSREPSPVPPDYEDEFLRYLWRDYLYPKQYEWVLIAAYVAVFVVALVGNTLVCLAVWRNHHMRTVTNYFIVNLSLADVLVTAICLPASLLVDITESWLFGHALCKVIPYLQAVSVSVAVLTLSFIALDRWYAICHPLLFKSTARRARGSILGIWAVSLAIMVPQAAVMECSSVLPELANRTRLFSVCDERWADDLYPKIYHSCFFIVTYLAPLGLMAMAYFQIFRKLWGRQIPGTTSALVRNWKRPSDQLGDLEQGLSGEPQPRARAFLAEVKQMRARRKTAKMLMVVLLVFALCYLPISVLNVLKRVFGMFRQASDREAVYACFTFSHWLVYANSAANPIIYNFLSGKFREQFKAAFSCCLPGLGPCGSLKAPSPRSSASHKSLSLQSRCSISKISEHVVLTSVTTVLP
# TAAR1 ag: human TAAR1 agonism; Q96RJ0; CHO RD-HGA16 TAAR1, Fluo-8 calcium fluorescence; vehicle wells 0%, saturating PEA agonist 100%; activation, % at 3 µM; hit rate 0.99% among 360,000; AID 624467;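 active means activation above the mean activation of all test compounds in the run plus 3 SD, cut at about 38% in these data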
#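 System: CHO RD-HGA16 cells carrying human TAAR1 plus Gα16; Incubation: 17-24 h seeding, 75 min 37 °C dye, 30 min RT; Measured by: Fluo-8 fluorescence, 5 s baseline then 140 s kinetic read; Control set: DMSO and PEA EC100; Replication: single well for each compound.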
# CHO parental Ca: counter-screen: ATP calcium response change in parental CHO cells; parental CHO-K1, ATP-induced calcium, Fluo-8 fluorescence; inhibition, % at 5.6 µM; AID 463079; hit rate 0.63% among 330,000;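 active means inhibition above that plate's mean sample inhibition plus 3 SD, cut at about 26% in these data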;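 further: 0% = ATP-challenged DMSO wells and 100% = DMSO wells without ATP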
#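 Measured by: calcium-sensitive Fluo-8 fluorescence / Test system: CHO parental line / Controls: ATP-challenged DMSO wells low, unchallenged DMSO wells high / Measure: % inhibition / Compound: single nominal dose of 5.6 µM per compound / Replicates: single well per compound, no replicates / Reagent: ATP as calcium-mobilizing challenge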
# OX1R antag-2: OX1R (human) antagonism. O43613. OX1R-expressing cells, FRET antagonist read-out. inhibition, % at 6.6 µM. hit rate 1.8% among 330,000. AID 485270; in the data active means inhibition mostly above about 38%, no sharp cut-off; inactive means mostly below about 40%;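 further: 0% = agonist challenge alone and 100% = reference antagonist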
# TAAR1 antag: human TAAR1 antagonism | Q96RJ0 | CHO RD-HGA16 TAAR1, Fluo-8 calcium fluorescence, antagonist | inhibition, % at 3 µM | hit rate 1.5% among 360,000;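 active means inhibition above a per-plate cutoff, the mean inhibition of test compounds on that plate plus 3 SD, cut at about 49% in these data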;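 further: 0% = DMSO plus EC80 beta-PEA response and 100% = DMSO alone without agonist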
#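 test system = CHO RD-HGA16 cells bearing hTAAR1 | replication = singlicate | controls = DMSO-only wells and EC80 β-PEA-stimulated wells | reagent = EC80 β-phenethylamine stimulus | read-out basis = percent inhibition of PEA-evoked calcium signal, max/basal emission ratio | schedule = seeding 17-24 h prior, 75-min 37 °C, 30-min RT dye loading | signal = kinetic Fluo-8 calcium fluorescence measurement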
# GPR7 antag: blocks human GPR7 receptor signaling | GPR7-expressing cells, fluorescence antagonist assay | inhibition, % at 4.4 µM | P48145 | hit rate 1.1% among 290,000; in the data active means inhibition above about 16%, passing the limit was not always enough;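 further: cells stimulated with the agonist NPW; 0% = agonist with vehicle and 100% = vehicle without agonist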
# TAAR1 nonsel count: counter-screen for TAAR1 antagonists: nonselective antagonists. shares compounds with TAAR1 antag. counterscreen cell line, calcium fluorescence, antagonist mode. inhibition, % at 3 µM. hit rate 77% among 2,400; in the data active means inhibition above about 22%;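 further: CHO-Ga16 host cells stimulated with ATP at an EC80 level; 0% = agonist EC80 plus vehicle and 100% = vehicle without agonist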
# TAAR1 ant conf: human TAAR1 antagonism, confirmed; shares compounds with TAAR1 antag; TAAR1-expressing cells, fluorescence antagonist read-out; inhibition, % at 3 µM; hit rate 40% among 2,400; AID 651785; in the data active means inhibition above about 49%;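 further: CHO-Ga16 host cells challenged with agonist PEA near its EC80; 0% = agonist at EC80 plus vehicle and 100% = vehicle with no agonist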
# Ga16 ag counter: nonselective Ga16 agonism, counter-screen; shares compounds with TAAR1 antag; Ga16-expressing cells, calcium fluorescence, agonist counterscreen; activation, % at 3 µM; hit rate 18% among 2,400; AID 651953; in the data active means activation above about 12%;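 further: 0% = vehicle wells and 100% = saturating stimulus response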
# TAAR1 ag counter: activates human TAAR1 in antagonist counter-screen; shares compounds with TAAR1 antag; hTAAR1 cell line, fluorescence activation, agonist mode; activation, % at 3 µM; hit rate 2% among 2,400; AID 651955; in the data active means activation above about 37%;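 further: CHO cells stably expressing TAAR1 with calcium dye readout; 0% = DMSO vehicle and 100% = full agonist response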
# * = called active by the depositor; x = no result shown. This is a sample that favours compounds with a hit; in the whole collection about 4.5% have one here.
SMILES,OX1R antag-1,TAAR1 ag,CHO parental Ca,OX1R antag-2,TAAR1 antag,GPR7 antag,TAAR1 nonsel count,TAAR1 ant conf,Ga16 ag counter,TAAR1 ag counter
Cc1sc2ncnc(N3CCC(C(=O)NNC(=O)COc4ccc(Cl)cc4)CC3)c2c1C,x,22.8,x,x,70.2*,x,38.0*,41.8,11.6*,27.4
C[C@H]1COC(=O)[C@H](Cc2ccc(F)cc2)C/C=C\C[C@@H](CC(=O)N(CCO)Cc2ccccc2)C(=O)N1,-4.0,10.3,-4.5,5.9,18.1,x,x,x,x,x
COCCn1nnnc1CN(Cc1cccnc1)Cc1cc2cc(OC)ccc2[nH]c1=O,x,3.7,x,x,-1.3,-10.4,x,x,x,x
CC(C)S(=O)(=O)C/C(N)=N/OC(=O)c1cc(Cl)cc(Cl)c1,-23.6,16.0,-7.8,24.2,-17.4,-7.5,x,x,x,x
CCCN1C(=O)c2cc(C(=O)Nc3ccccc3OC)ccc2C1Nc1ccccc1OC (stereo not drawn),-6.9,8.1,-5.6,-1.6,60.0*,-8.4,29.4*,42.6,5.3,4.5
CC(C)(O)C(=O)NNC(=S)Nc1ccc(F)c(Cl)c1,-2.7,6.5,1.9,7.6,7.8,5.2,x,x,x,x
N#Cc1c(-c2ccccc2)nc(SCC(=O)N(c2ccccc2)c2ccccc2)[nH]c1=O,-9.7,5.4,-4.5,23.1,-28.3,3.1,x,x,x,x
CCOC(=O)C(NC(=O)CC)(Nc1ccccc1)C(F)(F)F (stereo not drawn),-7.6,2.1,-13.9,9.3,-35.1,-5.2,x,x,x,x
O=C(c1cc(-c2ccncc2)nc2ccccc12)N1CCN(c2ccccc2O)CC1,-24.2,15.7,-18.5,1.1,60.2*,-2.8,29.1*,46.3,8.4,9.6
Cc1cc(Cl)ccc1OCC(=O)NNC(=O)C1CCN(c2ncnc3sc(C)c(C)c23)CC1,20.7,19.0,1.5,33.4*,78.0*,x,38.7*,51.6*,13.5*,21.1
COc1ccc(-c2sc3ccccc3c2-c2ccc(O)cc2)cc1,17.1,5.7,3.5,17.4,31.7,x,x,x,x,x
Cc1noc(C)c1-c1ccc(C(=O)Nc2cccc(C(F)(F)F)c2)c2occc12,x,-0.7,x,x,52.8*,x,21.2,39.7,2.9,2.6
O=C1c2ccccc2C2Cc3nnccc3CN12 (stereo not drawn),x,1.4,x,x,-24.5,x,x,x,x,x
Cc1c([N+](=O)[O-])cc(C(=O)Nc2ccc(Cc3ccncc3)cc2)cc1[N+](=O)[O-],-0.8,13.9,-13.3,12.0,88.3*,-1.5,31.3*,90.6*,11.5,16.1
COc1cccc(-c2nc(NC3CCCC3)c3ccccc3n2)c1O,11.3,8.2,-6.2,30.1,61.4*,-37.4,21.5*,52.6*,7.5,12.2
C(=C\c1ccccc1)/CN1CCN(C(c2ccccc2)c2nnnn2Cc2ccccc2)CC1 (stereo not drawn),x,-0.3,x,x,-8.1,x,x,x,x,x
O=C(N=Nc1c(O)n(Cc2ccccc2)c2ccccc12)c1ccc(O)cc1,-10.0,2.6,-24.2,9.7,51.0*,-3.3,21.1,32.0,2.5,-2.8
Cc1ccc(S(=O)(=O)NC(C(=O)Oc2ccc3c(C)c(Cl)c(=O)oc3c2)c2ccccc2)cc1 (stereo not drawn),-18.5,5.2,-4.4,1.8,12.5,-6.8,x,x,x,x
Cc1nn(-c2ccccc2)c(N2CCCC2)c1/C=N/NC(=O)c1cc2ccccc2cc1O,-24.7,11.4,-14.7,7.5,50.9*,-5.4,44.0*,49.8*,11.9*,10.7
CCN=C1NC(CCc2ccccc2)C(C(=O)OC)=C(C)N1Cc1ccccc1C(F)(F)F (stereo not drawn),x,10.5,x,x,-11.2,x,x,x,x,x
O=C(Nc1cccc(/C=C/c2nc3ccccc3c(=O)[nH]2)c1)c1ccccc1Cl,-24.1,9.7,-10.1,31.4,67.8*,-13.7,30.2*,48.4,11.8*,5.1
CC(=O)Nc1ccc(Nc2cc(-c3ccccc3)nc3ncnn23)cc1,-18.9,5.3,-1.3,23.1,-13.6,-11.4,x,x,x,x
COc1ccccc1CN(Cc1nc2ccccc2c(=O)[nH]1)C(=O)Nc1ccc(C)cc1,-37.8,14.1,-25.2,19.6,18.7,-10.4,x,x,x,x
COc1ccc(C2CC(=O)C(c3ccccc3OC)=CN2Cc2ccccc2)cc1 (stereo not drawn),x,6.1,x,x,56.3*,x,20.9,36.6,4.9,5.1
Cc1ccc(S(=O)(=O)N2CCOCC2)cc1NC(=O)COc1ccc(C(=O)c2ccccc2)cc1,19.6,22.8,3.6,11.8,81.5*,x,36.9*,58.6*,13.7*,12.9
SMILES,OX1R antag-1,TAAR1 ag,CHO parental Ca,OX1R antag-2,TAAR1 antag,GPR7 antag,TAAR1 nonsel count,TAAR1 ant conf,Ga16 ag counter,TAAR1 ag counter
Cc1csc(=O)n1CC(=O)OCC(=O)c1ccc(Br)cc1,-11.3,-0.2,-14.5,11.4,-6.1,x,x,x,x,x
O=C(NNC(=O)c1ccccc1[N+](=O)[O-])c1cccs1,3.4,5.4,-9.3,33.8,1.4,-18.9,x,x,x,x
Cc1nc2c(-c3ccccc3)c(C)nn2c(SCC(N)=O)c1Cc1ccccc1,-12.7,16.9,-24.8,6.8,-22.4,4.4,x,x,x,x
O=C(NC1(Cc2ccccc2)CCN(CCCc2ccccc2)C1=O)c1ccccc1 (stereo not drawn),-8.4,25.5,-6.2,7.5,66.4*,x,26.4*,48.3,8.2,12.1
COc1cccc(N2CCN(CC(=O)Nc3ccccc3C(=O)NCc3ccccc3)CC2)c1,-7.4,29.0,-22.6,1.5,66.1*,x,24.4*,56.2*,8.4,14.9
O=C(O)CSc1nnc(-c2ccc(Cl)cc2Cl)n1-c1ccccc1,-10.7,8.8,-3.4,-6.3,9.3,0.0,x,x,x,x
O=C(COC(=O)c1ccccc1C(=O)c1ccc(Cl)c([N+](=O)[O-])c1)NC1CCCCCC1,47.9*,13.0,39.0*,20.9,73.8*,30.2*,34.9*,53.7*,8.7,9.6

# Compound activity (PubChem BioAssay)
